Publication PMC2774623 (Biochemistry, 2008)

B1: NBD1 wt: purified wild-type recombinant murine NBD1 of CFTR (spanning sequence 389−673) (protein)
chain: TTGIIMENVTAFWEEGFGELLEKVQQSNGDRKHSSDENNVSFSHLCLVGNPVLKNINLNIEKGEMLAITGSTGSGKTSLLMLILGELEASEGIIKHSGRVSFCSQFSWIMPGTIKENIIFGVSYDEYRYKSVVKACQLQQDITKFAEQDNTVLGEGGVTLSGGQRARISLARAVYKDADLYLLDSPFGYLDVFTEEQVFESCVCKLMANKTRILVTSKMEHLRKADKILILHQGSSYFYGTFSELQSLRPDFSSKLMGYDTFDQFTEERRSSILTETLRRFSVDD
B2: NBD1 ΔF508: purified ΔF508 mutated recombinant murine NBD1 of CFTR (spanning sequence 389−673) (protein)
chain: TTGIIMENVTAFWEEGFGELLEKVQQSNGDRKHSSDENNVSFSHLCLVGNPVLKNINLNIEKGEMLAITGSTGSGKTSLLMLILGELEASEGIIKHSGRVSFCSQFSWIMPGTIKENIIGVSYDEYRYKSVVKACQLQQDITKFAEQDNTVLGEGGVTLSGGQRARISLARAVYKDADLYLLDSPFGYLDVFTEEQVFESCVCKLMANKTRILVTSKMEHLRKADKILILHQGSSYFYGTFSELQSLRPDFSSKLMGYDTFDQFTEERRSSILTETLRRFSVDD

Target: CK2α catalytic subunit
Experiment: SPR
Type: binding, human
Settings: for kd (s^−1) × 10^−3: SPR BIAcoreX, CK2α coupled to CM5 chip, 25 °C, HBS pH 7.4, Langmuir 1:1 model; for association constant ka (as printed in text): SPR, binding to CK2α, unit not given
Outline: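 Recombinant human CK2α, expressed in E. coli, amine-coupled to a CM5 chip (1600 RU). Mouse NBD1 analyte, wild type or ΔF508, at 15 μM, flowed at 10 μL/min, 25 °C, in HBS (10 mM Hepes pH 7.4, 150 mM NaCl, 3 mM EDTA, 0.005% P20). Blank-surface response subtracted; rate constants fitted to a 1:1 binding model.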

Row | Molecule | kd (s^−1) × 10^−3 [s^−1 × 10^−3] | association constant ka (as printed in text)
1 | B1 | 0.335 | 0.135 × 10^3
2 | B2 | 0.0877 | 0.96 × 10^3
